# PAFAH2 inh: PAFAH2 (human) inhibition; recombinant PAFAH2, FP-rhodamine activity probe, fluorescence polarization; inhibition, % at 3.39 µM; actives 0.99% (n = 340,000); AID 492956; Q99487;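 active = inhibition above the mean over all tested compounds plus 3 SD, cut at about 30% in these data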;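 note: inhibitors block probe labeling of enzyme so polarization drops; 0% = enzyme with DMSO and 100% = wells lacking PAFAH2 protein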
# pPAFAH inh: pPAFAH (human) enzyme inhibition; AID 463082; inhibition, % at 3.39 µM; recombinant pPAFAH, FP-rhodamine probe fluorescence polarization; actives 1.5% (n = 330,000); Q13093;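 active = inhibition above the mean inhibition across the screen plus 3 SD, cut at about 25% in these data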;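 note: inhibitors block binding of the rhodamine activity-based probe so polarization drops; 0% = enzyme with DMSO and 100% = wells lacking pPAFAH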
# PAFAH1B3 inh: PAFAH1B3 (human) inhibition. recombinant PAFAH1B3, FP-rhodamine probe, fluorescence polarization. actives 0.28% (n = 340,000). AID 492972. Q15102. inhibition, % at 3.39 µM;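 active = inhibition above the screen-wide average of all tested compounds plus 3 SD, cut at about 25% in these data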;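 note: 0% = enzyme with DMSO only and 100% = wells lacking PAFAH1B3 protein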
# Target sequence (Q15102 whole entry, looked up): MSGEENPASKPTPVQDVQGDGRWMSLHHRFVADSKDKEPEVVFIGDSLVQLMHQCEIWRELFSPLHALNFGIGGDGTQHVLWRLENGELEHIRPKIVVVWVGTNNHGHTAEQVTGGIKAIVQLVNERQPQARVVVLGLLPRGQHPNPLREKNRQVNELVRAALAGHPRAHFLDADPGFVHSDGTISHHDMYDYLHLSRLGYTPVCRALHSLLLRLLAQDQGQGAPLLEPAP
# PAFAH1B2 FP inh: inhibitors of human PAFAH1B2; recombinant PAFAH1B2, FP-rhodamine activity probe, fluorescence polarization; inhibition, % at 3.39 µM; actives 1.2% (n = 340,000);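 active = inhibition above the mean of all tested compounds plus 3 SD, cut at about 24% in these data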;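 note: 0% = enzyme with DMSO and 100% = wells lacking PAFAH1B2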
# Target sequence (P68402 whole entry, looked up): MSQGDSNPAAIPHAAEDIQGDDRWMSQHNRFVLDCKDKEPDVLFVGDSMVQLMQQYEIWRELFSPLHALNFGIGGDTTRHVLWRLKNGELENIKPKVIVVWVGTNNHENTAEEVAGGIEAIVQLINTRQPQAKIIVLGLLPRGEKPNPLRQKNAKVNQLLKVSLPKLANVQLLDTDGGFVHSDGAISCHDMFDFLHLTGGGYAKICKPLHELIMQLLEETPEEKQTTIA
# Apaf1 inhib: human Apaf-1 inhibition. actives 0.71% (n = 330,000). AID 489030. inhibition, % at 20 µM. O14727. reconstituted apoptosome caspase-3 activity, DEVD-Rh110 fluorescence; active = inhibition of at least 40% at 20 µM;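 note: plate controls were DMSO wells for no effect and DEVD-CHO caspase inhibitor wells for full effect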
#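 Medium: Hepes buffer, pH 7.5 / System: biochemical Apaf-1 apoptosome reconstitution / Measured by: Rh110 fluorescence, excitation 480 nm, emission 540 nm / Times: compound with Apaf-1, dATP, procaspase-3 30 min, then 50 min reaction, room temperature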
# PAFAH2 FP conf: confirmation of human PAFAH2 inhibitors; shares compounds with PAFAH2 inh; recombinant PAFAH2, FP-rhodamine activity probe, fluorescence polarization; inhibition, % at 3.39 µM; actives 65% (n = 2,300); AID 493030;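 active = mean inhibition over three repeats above a set limit taken from the earlier primary screen, cut at about 30% in these data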;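 note: inhibitor blocks binding of rhodamine activity probe so polarization falls; 0% = enzyme with DMSO and 100% = wells lacking PAFAH2 protein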
# The depositor's hits bear a star; . = not tested or not shown. Only some compounds are listed: those with a hit (about 3.1% of all), similar ones and a draw of the others.
SMILES,PAFAH2 inh,pPAFAH inh,PAFAH1B3 inh,PAFAH1B2 FP inh,Apaf1 inhib,PAFAH2 FP conf
CCN(c1cccc(C)c1)S(=O)(=O)c1ccc2c(c1)NC(=O)CCS2,48*,9,0,5,6,35*
O=C(COC(=O)c1ccccc1)Nc1ccc(Cl)cn1,46*,2,7,0,-4,49*
Cc1ccc(NC(=O)Nc2c(C)[nH]c(=O)[nH]c2=O)cc1Cl,3,5,-3,1,4,.
Cc1ccc(C)c(Sc2ccc(NC(=O)CCN3C(=O)NC4(CCCC4)C3=O)cc2)c1,49*,24,-3,4,28,54*
O=C(COC(=O)c1ccc2c(c1)OCCO2)Nc1cccc(S(=O)(=O)N2CCOCC2)c1,65*,4,0,4,8,56*
Cc1c(Cl)cccc1NC(=O)COC(=O)c1ccc(CN2CCCC2=O)cc1,76*,7,7,0,2,67*
O=C(/C=C/c1ccco1)OCc1nnc(-c2ccccc2)o1,68*,4,8,3,-5,55*
O=C(Nc1ccc(Cl)cn1)C1CC1,0,3,3,3,-3,.
Cc1cc(C)c(NC(=O)CSc2nnc(CNC(=O)c3ccco3)o2)c(C)c1,-1,-5,3,1,4,.
C/C=C/C(=O)OCC(=O)Nc1ccccc1Br,33*,3,20,-4,-19,20
CCOc1ncccc1C(=O)OCC(=O)Nc1ccc(Cl)cn1,46*,24,6,3,-3,29
CC(=O)Nc1ccc(NS(=O)(=O)c2cc(-c3cnc(C4CC4)o3)ccc2C)cc1,6,0,6,4,-3,.
CSc1ncccc1C(=O)NC1CC(C)(C)Cc2c1cnn2-c1ccccc1C (stereo not drawn),-15,4,5,0,-2,.
CCN(CC)c1ccc(C(=O)Nc2cccc(F)c2)cc1,38*,15,1,3,14,42*
C=CCn1c(C)cc(C(=O)COC(=O)c2ccc3c(c2)NC(=O)CS3)c1C,41*,11,13,5,15,28
CCCn1c(C)cc(/C=C(\C#N)C(=O)OCC(=O)Nc2cccc(OC)c2)c1C,54*,-5,-1,0,19,60*
Cc1cc(C)c(C)c(OCCCCN2CCCCC2)c1,-1,-4,3,2,-2,.
COc1cccc(NC(=O)COC(=O)c2ccccc2C(=O)N(C)c2ccccc2)c1,71*,4,3,0,3,69*
Cc1ccc(S(=O)(=O)NCCC(=O)NCCCSc2ccccc2)cc1,-2,4,-2,1,24,.
O=C(COC(=O)C1CC2CCCC(C1)C2=O)Nc1ccc(Cl)cn1 (stereo not drawn),47*,7,1,5,-6,25
Nc1cc(=O)[nH]c(SCC(=O)Nc2ccc(N3CCCCC3)cc2)n1,6,6,3,-3,-1,.
CCc1ccc(C(=O)OCC(=O)N2CCCCCC2)cc1,38*,-4,2,-1,-2,18
CCn1c2ccccc2c2cc(NC(=O)c3coc(=O)c(Br)c3)ccc21,.,10,.,.,-14,.
COc1ccc(CN=Cc2c(C(=O)O)[nH]c3ccccc23)cc1,-2,3,9,-2,1,.
CCOc1ccc(C(=O)OC(C)CN2CCCCC2)cc1 (stereo not drawn),57*,-2,6,4,5,-1
SMILES,PAFAH2 inh,pPAFAH inh,PAFAH1B3 inh,PAFAH1B2 FP inh,Apaf1 inhib,PAFAH2 FP conf
Cc1cc(C)c(C(=O)OCC(=O)NCc2cccs2)c(C)c1,-3,1,10,9,20,.
COC(=O)[C@@H](NC(=O)N1CCC(Cc2ccccc2)CC1)C(C)C,-2,-3,1,-4,2,.
O=C(COC(=O)CNC(=O)C1CCCCC1)Nc1ccc(Cl)cn1,2,5,6,10,11,.
CCCn1c(C)cc(/C=C(\C#N)C(=O)OCC(=O)Nc2cccc(S(N)(=O)=O)c2)c1C,34*,8,-3,-2,-24,26
CCN(CC(=O)Nc1ccc(NC(C)=O)cc1)C(=O)c1cccnc1Sc1ccc(C)c(C)c1,7,3,9,-3,-4,.
O=C(COC(=O)c1n[nH]c2ccccc12)Nc1cccc(S(=O)(=O)N2CCOCC2)c1,50*,.,10,-2,.,32*
O=C(COC(=O)c1ccc2ncsc2c1)Nc1ccccc1Cl,59*,-2,10,3,-4,44*
CCCN1C(=O)c2ccccc2NC1c1ccc(O)c(OCC)c1 (stereo not drawn),2,5,6,7,2,.
CN(C)S(=O)(=O)c1cccc(NC(=O)COC(=O)c2ccc3c(c2)OCO3)c1,55*,7,-1,6,-13,57*
CSc1nc2[nH]c(=O)n(O)c(=O)c2n1Cc1ccccc1,37*,.,-6,13,.,8
COc1ccc(CC(=O)NNS(=O)(=O)c2ccc(F)cc2)cc1,-11,2,-5,16,-12,.
C(=N\NC1=Nc2cccc3cccc1c23)/c1ccccc1,-7,6,-6,0,25,.
C[C@@H]1O[C@@H](OCCC(=O)O)[C@H](O)C[C@H]1O,-3,-4,5,-2,10,.
O=C(Oc1ccc(N(C(=O)c2ccncc2)S(=O)(=O)c2ccc(F)cc2)cc1)c1ccncc1,7,6,-2,4,-5,.
COc1ccc(C(=O)OCC(=O)NC2CCCC2)cc1OC,76*,6,5,2,5,80*
CCn1c(=O)c(C(=O)NCc2ccccc2)c(O)c2ccccc21,-3,5,8,2,2,.
COc1cc(NC(=O)COC(=O)CC2CC3CCC2C3)cc(OC)c1 (stereo not drawn),12,15,0,11,4,.
Cc1ccc(Nc2c(-c3ccccn3)nc3cc(C)ccn23)cc1,5,10,4,1,-10,.
O=C(Cc1cccs1)N1CCN(S(=O)(=O)c2ccc(Cl)c(C(F)(F)F)c2)CC1,-3,6,3,4,7,.
Nc1cc(N)cc(C(=O)OCC(=O)Nc2cc(S(=O)(=O)N3CCCCC3)ccc2Cl)c1,31*,8,7,0,1,13
CN(C(=O)c1ccccc1C(=O)OCC(=O)Nc1ccc(S(N)(=O)=O)cc1)c1ccccc1,-5,4,8,3,1,.
